Test results: ChEMBL document CHEMBL1817604, “Synthesis and biological evaluation of 1-(4'-Indolyl and 6'-Quinolinyl) indoles as a new class of potent anticancer agents” (Eur J Med Chem, 2011)

Assays:
KB = test: Antiproliferative activity against human KB cells after 72 hrs by methylene blue assay; format: functional, cell-based
Method in brief: (§1)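 Lines kept in RPMI-1640 with 5% fetal bovine serum. Log-phase cells seeded at 5000 cells/mL/well in 24-well plates, then exposed to compound.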

[1] = Antiproliferative activity against human KB-VIN10 cells over-expressing P-gp 170/MDR1 after 72 hrs by methylene blue assay; format: functional, cell-based; conditions: KB-VIN10, 72 h
Method in brief: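 KB-VIN10 is a P-gp 170/MDR1-overexpressing subline derived from KB by continuous exposure to rising vincristine. It is maintained in growth medium with 10 nM vincristine. Log-phase cells seeded at 5000 cells/mL/well in 24-well plates before compound exposure.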

MKN-45 = test: Antiproliferative activity against human MKN45 cells after 72 hrs by methylene blue assay; format: functional, cell-based; conditions: MKN-45, 72 h; method in brief: as §1
HT-29 = test: Antiproliferative activity against human HT-29 cells after 72 hrs by methylene blue assay; format: functional, cell-based; conditions: HT-29, 72 h; method in brief: as §1
NCI-H460 = test: Antiproliferative activity against human H460 cells after 72 hrs by methylene blue assay; format: functional, cell-based; conditions: NCI-H460, 72 h
Method in brief: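 Log-phase cells seeded at 5000 cells/mL/well in 24-well plates, then exposed to compound.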

Bos taurus = organism: Bos taurus; test: Displacement of [3H]colchicine from biotin-labeled bovine brain tubulin at 5 uM after 2 hrs by liquid scintillation counter
[2] = Inhibition of bovine brain tubulin polymerization after 30 mins by turbidimetry analysis
[3] = Inhibition of tubulin polymerization
Method in brief: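 Bovine brain MAP-rich tubulin, 4 mg/mL in 100 mM PIPES (pH 6.9), 2 mM MgCl₂, 1 mM GTP, […] per well, with test compound or 2% (v/v) DMSO control. Turbidity read at 350 nm, 37 °C, every 30 s for 30 min.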

SMILES	IC50 (KB) [nM]	IC50 (MKN-45) [nM]	IC50 (HT-29) [nM]	IC50 (NCI-H460) [nM]	Activity (Bos taurus) [%]	IC50 [2] [nM]	IC50 [1] [nM]	IC50 [3] [µM]
COc1cc2c(c(OC)c1OC)-c1ccc(OC)c(=O)cc1[C@@H](NC(C)=O)CC2 [COLCHICINE]	10	12	15				121	
COc1ccc(-n2ccc3c(OC)c(OC)c(OC)cc32)cc1N	3250	1540	4150	2390			1380	
COc1ccc(-n2ccc3c(OC)c(OC)c(OC)cc32)c(N)c1	102	49	101	96	44	4700	50	
COc1cc2c(ccn2-c2ccc3c(ccn3C)c2)c(OC)c1OC	73	40	74	76	65	2700	53	
COc1ccc2nc(-n3ccc4c(OC)c(OC)c(OC)cc43)ccc2c1	7370	11500	3650	6170			9110	
COc1cc2c(ccn2-c2cccc3c2ccn3C)c(OC)c1OC	32	40	44	49	83	1700	25	
COc1cc2c(ccn2-c2ccc(N(C)C)cc2)c(OC)c1OC	148	105	148	172			63	
COc1cc2c(ccn2-c2ccc3occc3c2)c(OC)c1OC	537	322	646	690			265	
COc1ccc2ccc3cc(OC)c(OC)c(OC)c3c2c1								> 40
COc1ccc(-n2ccc3c(OC)c(OC)c(OC)cc32)cc1	186	145	179	198			135	
COc1ccc(/C=C\c2cc(OC)c(OC)c(OC)c2)cc1O [COMBRETASTATIN A4]	2	4.8	94	2.3	97		0.7	
COc1cc2c(ccn2-c2ccc3ncccc3c2)c(OC)c1OC	18	24	34	31	72	2700	11	

Now from value to molecule, other results behind:

IC50 (KB) [nM]	IC50 (MKN-45) [nM]	IC50 (HT-29) [nM]	IC50 (NCI-H460) [nM]	Activity (Bos taurus) [%]	IC50 [2] [nM]	SMILES	IC50 [1] [nM]	IC50 [3] [µM]
7950	4310	8140	7520			COc1cc2c(ccn2-c2ccc3ncncc3c2)c(OC)c1OC	3450	
900	682	921	955			COc1cc2c(ccn2-c2cccc3ncccc23)c(OC)c1OC	535	
216	197	329	318			COc1cc2c(ccn2-c2ccnc3ccccc23)c(OC)c1OC	130	
131	5900	6400	737			COc1ccc(-n2ccc3c(OC)c(OC)c(OC)cc32)cc1O	68	
85	59	81	81			COc1ccc2c(-n3ccc4c(OC)c(OC)c(OC)cc43)cn(C)c2c1	40	
